Assay results pooled from the literature.
Each line is one published result; the experiments were not run side by side.

| Compound | tested on | test | system | setting | measurement | result |
| --- | --- | --- | --- | --- | --- | --- |
| [2H]C([2H])([18F])[C@]([2H])(N)C(=O)O | U-87 MG |  | bone | 110 min, tumour-bearing | tracer uptake | 1.73 %ID/g |
| Cn1cc2c3c1C(=O)C(N)=CC3=NCC2 | HCT-116 | cell growth or viability, MTT |  | 72 h | CC50 | 2000 nM |
| C#CCN(C)CCCCCCOCc1ccc(CN(C)c2c3c(nc4ccccc24)CCCC3)cc1 |  |  | male Sprague-Dawley rat, plasma | intravenous, 1 mg/kg | AUC(0-inf) | 170 ng·h/mL |
| CC(=O)c1c([O-])cc(C)oc1=O.[Na+] |  |  | rat, serum | oral, 200 mg/kg | AUC(0-t) | 3190 µg·h/mL |
| C[C@]12CC[C@H]3[C@@H](CC=C4CC(O)CC[C@@]43CO)[C@@H]1CCC2O (some centres unmarked) |  |  | rat, plasma | intravenous, 1 mg/kg | AUC | 167 ng·h/mL |
| Cn1cc2c3c1C(=O)C(N)=CC3=[N+](C)CC2 | HCT-116 | cell growth or viability, MTT |  | 72 h | CC50 | 1000 nM |
| Cn1c2cccc(=O)c-2nc2ccccc21 |  |  | PAMPA | 40 µM, 5 h, pH 7.4 | Papp | 8.6 ×10⁻⁶ cm/s |
| COCC1=N[C@@]2(O)[C@H](C(=O)N(C)OC)[C@@H](c3ccccc3)[C@]3(c4ccc(OC)cc4)Oc4cc(OC)cc(OC)c4[C@]23N1 |  |  | PAMPA | 50 µM, 30 min, pH 7.4 | Papp | 783 ×10⁻⁶ cm/s |
